Measured values collected from several papers.
Each line is one published result; the experiments were not run side by side.
Medium: plasma

Compound	host	route	dose	setting	endpoint	result
[2H]C([2H])([2H])NC(=O)c1cc(Oc2ccc(NC(=O)Nc3ccc(Cl)c(C(F)(F)F)c3)cc2)ccn1	rat	oral	40 mg/kg	single dose	CL/F	2.67 mL/min/kg
C=CC(=O)N1CCC([C@@H]2CCNc3c(C(N)=O)c(-c4ccc(Oc5ccccc5)cc4)nn32)CC1	Sprague-Dawley rat	oral	16 mg/kg	–	CL/F	224 mL/min/kg
C[C@]1(O)CCCN(c2nc(Nc3ccc(S(=O)(=O)N[C@@H]4CCN(CC5CCN(c6ccc(C7CCC(=O)NC7=O)cc6F)CC5)C[C@H]4F)cc3F)ncc2C(F)(F)F)C1 (stereo partly shown)	rat	intravenous	2 mg/kg	–	clearance	12 mL/min/kg
Cc1nc(Nc2ncc(C(=O)Nc3c(C)cccc3Cl)s2)cc(N2CC[C@H](O)C2)n1	male Sprague-Dawley rat	intravenous	1 mg/kg	–	clearance	6.83 mL/min/kg
CCOc1c([C@H](C)n2nc(C)c3c(N)ncnc32)cc(Cl)c(F)c1[C@@H]1CNC(=O)C1	male Sprague-Dawley rat	oral	2 mg/kg	single dose	CL/F	10.3 mL/min/kg
CNS(=O)(=O)c1ccc(Nc2ncc(C(F)(F)F)c([C@H]3CC[C@@](C)(O)CC3)n2)c(C)c1	rat	intravenous	2 mg/kg	–	clearance	7 mL/min/kg
CC(=O)O[C@@H]1CC[C@@]2(C)[C@@H](CC[C@]3(C)[C@@H]2C(=O)C=C2[C@@H]4[C@@H](C)[C@H](C)CC[C@]4(C)CC[C@]23C)[C@@]1(C)C(=O)O	female Wistar rat	oral	1 mg/kg	single dose	CL/F	0.332 mL/min/kg
C[C@H]1Oc2cc(cnc2N)-c2c(nn(C)c2C#N)CN(C)C(=O)c2ccc(F)cc21	male Sprague-Dawley rat	oral	50 mg/kg	single dose	CL/F	16.7 mL/min/kg
CNC(=O)c1cc(Oc2ccc(NC(=O)Nc3ccc(Cl)c(C(F)(F)F)c3)cc2)ccn1	male Sprague-Dawley rat	oral	100 mg/kg	single dose	CL/F	96.7 mL/min/kg
Cc1cc(S(=O)(=O)N[C@]2(C)C[C@H](N3CCN(CC4CCN(c5ccc6c(c5F)n(C)c(=O)n6C5CCC(=O)NC5=O)CC4)CC3)C2)ccc1Nc1ncc(C(F)(F)F)c(N2CCC[C@](C)(O)C2)n1 (stereo partly shown)	rat	intravenous	2 mg/kg	–	clearance	145 mL/min/kg
